Test results: ChEMBL document CHEMBL1150387, “Development and experimental validation of a docking strategy for the generation of kinase-targeted libraries” (J Med Chem, 2008)

Experiments:
[1] = biological target: Fibroblast growth factor receptor 1 (Homo sapiens) (UniProt P11362); experiment: Inhibition of FGFR1 at 10 uM by HTRF assay relative to control
Outline: (§1)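 HTRF kinase assay, one panel of kinases. Inhibitor stock 50 µM in 100% DMSO; tested at 10 µM. ATP and substrate at final levels near Km. Final buffer: 50 mM Hepes/NaOH pH 7.4, 40 µM Na3VO4, 0.005% Tween-20, 1 mM DTT, MnCl2 or MgCl2 at kinase-dependent levels. Started by adding ATP/substrate. Reaction run at room temperature, time varied by kinase. Detection mix in 50 mM Hepes pH 7.4, 0.1% BSA, 150 mM KF, incubated ≥1 h at room temperature. Activity expressed as % of uninhibited control; n=2.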

[2] = biological target: Calcium/calmodulin-dependent protein kinase type II subunit alpha (Homo sapiens) (UniProt Q9UQM7); experiment: Inhibition of CaMK2alpha at 10 uM by HTRF assay relative to control; outline: as §1
Calcium/calmodulin-dependent protein kinase type II subunit alpha (Homo sapiens), sequence (Q9UQM7 whole entry): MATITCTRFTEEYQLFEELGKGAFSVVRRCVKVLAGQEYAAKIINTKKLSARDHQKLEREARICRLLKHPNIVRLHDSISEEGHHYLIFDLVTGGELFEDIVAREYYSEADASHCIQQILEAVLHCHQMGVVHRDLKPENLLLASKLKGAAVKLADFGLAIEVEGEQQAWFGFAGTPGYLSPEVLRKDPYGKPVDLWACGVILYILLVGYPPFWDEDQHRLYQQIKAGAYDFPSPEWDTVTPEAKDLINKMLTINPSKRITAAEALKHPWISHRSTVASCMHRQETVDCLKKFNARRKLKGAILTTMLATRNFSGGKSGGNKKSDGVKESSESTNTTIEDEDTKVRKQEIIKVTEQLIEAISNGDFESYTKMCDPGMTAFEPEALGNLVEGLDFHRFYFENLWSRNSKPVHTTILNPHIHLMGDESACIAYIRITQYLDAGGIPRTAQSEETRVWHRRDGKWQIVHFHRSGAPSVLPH

[3] = biological target: Cyclin-dependent kinase 2 (Homo sapiens) (UniProt P24941); experiment: Inhibition of CDK2 at 10 uM by HTRF assay relative to control; outline: as §1
[4] = biological target: Receptor-type tyrosine-protein kinase FLT3 (Homo sapiens) (UniProt P36888); experiment: Inhibition of FLT3 at 10 uM by HTRF assay relative to control; outline: as §1
[5] = biological target: MAP kinase-activated protein kinase 2 (Homo sapiens) (UniProt P49137); experiment: Inhibition of MAPKAPK2 at 10 uM by HTRF assay relative to control; outline: as §1
MAP kinase-activated protein kinase 2 (Homo sapiens), sequence (P49137 whole entry, looked up): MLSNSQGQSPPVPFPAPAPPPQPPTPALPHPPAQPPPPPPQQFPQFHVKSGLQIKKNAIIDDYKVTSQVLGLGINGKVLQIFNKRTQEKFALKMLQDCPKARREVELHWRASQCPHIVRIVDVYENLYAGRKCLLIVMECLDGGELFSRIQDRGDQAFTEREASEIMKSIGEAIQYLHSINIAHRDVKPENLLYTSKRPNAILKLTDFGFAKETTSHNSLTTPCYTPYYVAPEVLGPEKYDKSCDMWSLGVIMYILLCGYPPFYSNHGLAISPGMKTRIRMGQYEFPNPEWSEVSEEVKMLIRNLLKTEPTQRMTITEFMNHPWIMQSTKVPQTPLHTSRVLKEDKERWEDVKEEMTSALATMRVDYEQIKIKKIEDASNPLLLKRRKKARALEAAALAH

[6] = biological target: Vascular endothelial growth factor receptor 1 (Homo sapiens) (UniProt P17948); experiment: Inhibition of FLT1 at 10 uM by HTRF assay relative to control; outline: as §1
Vascular endothelial growth factor receptor 1 (Homo sapiens), sequence (P17948 whole entry): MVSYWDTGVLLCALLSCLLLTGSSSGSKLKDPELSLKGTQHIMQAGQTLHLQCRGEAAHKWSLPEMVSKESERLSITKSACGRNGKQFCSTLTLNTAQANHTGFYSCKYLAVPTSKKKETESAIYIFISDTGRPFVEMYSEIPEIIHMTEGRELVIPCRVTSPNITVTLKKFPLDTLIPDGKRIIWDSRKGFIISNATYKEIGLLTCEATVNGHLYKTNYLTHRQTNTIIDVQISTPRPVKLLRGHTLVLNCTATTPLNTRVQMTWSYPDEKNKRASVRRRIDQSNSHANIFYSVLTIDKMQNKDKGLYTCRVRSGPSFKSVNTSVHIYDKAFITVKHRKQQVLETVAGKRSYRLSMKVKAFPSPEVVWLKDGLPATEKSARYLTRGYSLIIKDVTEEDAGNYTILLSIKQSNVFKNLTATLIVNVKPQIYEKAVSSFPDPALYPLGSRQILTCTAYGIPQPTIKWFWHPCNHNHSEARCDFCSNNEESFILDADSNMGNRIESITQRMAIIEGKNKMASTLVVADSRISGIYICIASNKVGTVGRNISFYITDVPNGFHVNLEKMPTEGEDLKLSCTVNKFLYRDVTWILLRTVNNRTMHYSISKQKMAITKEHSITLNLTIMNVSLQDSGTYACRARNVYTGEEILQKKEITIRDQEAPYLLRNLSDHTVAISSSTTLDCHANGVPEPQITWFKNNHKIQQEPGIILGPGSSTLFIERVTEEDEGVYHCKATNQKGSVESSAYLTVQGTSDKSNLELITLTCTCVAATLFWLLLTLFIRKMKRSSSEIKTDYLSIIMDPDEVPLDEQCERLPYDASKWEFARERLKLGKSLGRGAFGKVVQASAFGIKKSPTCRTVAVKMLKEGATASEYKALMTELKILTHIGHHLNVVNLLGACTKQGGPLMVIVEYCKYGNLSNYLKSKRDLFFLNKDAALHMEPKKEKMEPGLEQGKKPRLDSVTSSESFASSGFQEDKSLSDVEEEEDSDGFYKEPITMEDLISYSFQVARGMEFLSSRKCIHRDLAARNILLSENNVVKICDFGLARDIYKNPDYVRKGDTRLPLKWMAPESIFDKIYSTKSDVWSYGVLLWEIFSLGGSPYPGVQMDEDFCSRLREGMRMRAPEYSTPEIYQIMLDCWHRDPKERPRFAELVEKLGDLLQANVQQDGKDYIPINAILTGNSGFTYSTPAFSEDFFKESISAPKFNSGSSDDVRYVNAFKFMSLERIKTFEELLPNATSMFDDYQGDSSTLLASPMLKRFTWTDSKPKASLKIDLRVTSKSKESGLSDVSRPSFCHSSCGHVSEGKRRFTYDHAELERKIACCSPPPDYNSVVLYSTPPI

[7] = biological target: Ribosomal protein S6 kinase alpha-3 (Homo sapiens) (UniProt P51812); experiment: Inhibition of RSK2 at 10 uM by HTRF assay relative to control; outline: as §1
[8] = biological target: T1, Calcium/calmodulin-dependent protein kinase type IV (Homo sapiens) (UniProt Q16566); experiment: Inhibition of CaMK4 at 10 uM by HTRF assay relative to control; outline: as §1
T1 sequence (whole entry): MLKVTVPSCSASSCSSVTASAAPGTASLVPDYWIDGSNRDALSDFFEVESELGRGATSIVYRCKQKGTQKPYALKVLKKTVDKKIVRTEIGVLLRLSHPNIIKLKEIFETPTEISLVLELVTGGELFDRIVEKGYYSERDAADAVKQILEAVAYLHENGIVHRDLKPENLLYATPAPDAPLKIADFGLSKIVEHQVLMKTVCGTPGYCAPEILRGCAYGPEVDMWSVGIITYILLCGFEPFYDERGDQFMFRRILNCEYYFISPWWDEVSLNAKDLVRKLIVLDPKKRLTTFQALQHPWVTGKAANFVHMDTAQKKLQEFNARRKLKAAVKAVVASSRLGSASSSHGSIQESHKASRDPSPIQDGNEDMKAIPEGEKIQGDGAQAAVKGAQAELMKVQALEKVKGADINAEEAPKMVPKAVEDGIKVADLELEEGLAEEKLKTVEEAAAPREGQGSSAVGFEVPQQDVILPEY

[9] = biological target: High affinity nerve growth factor receptor (Homo sapiens) (UniProt P04629); experiment: Inhibition of TrkA at 10 uM by HTRF assay relative to control; outline: as §1
[10] = biological target: Mitogen-activated protein kinase 9 (Homo sapiens) (UniProt P45984); experiment: Inhibition of JNK2 at 10 uM by HTRF assay relative to control; outline: as §1
Mitogen-activated protein kinase 9 (Homo sapiens), sequence (P45984 whole entry, looked up): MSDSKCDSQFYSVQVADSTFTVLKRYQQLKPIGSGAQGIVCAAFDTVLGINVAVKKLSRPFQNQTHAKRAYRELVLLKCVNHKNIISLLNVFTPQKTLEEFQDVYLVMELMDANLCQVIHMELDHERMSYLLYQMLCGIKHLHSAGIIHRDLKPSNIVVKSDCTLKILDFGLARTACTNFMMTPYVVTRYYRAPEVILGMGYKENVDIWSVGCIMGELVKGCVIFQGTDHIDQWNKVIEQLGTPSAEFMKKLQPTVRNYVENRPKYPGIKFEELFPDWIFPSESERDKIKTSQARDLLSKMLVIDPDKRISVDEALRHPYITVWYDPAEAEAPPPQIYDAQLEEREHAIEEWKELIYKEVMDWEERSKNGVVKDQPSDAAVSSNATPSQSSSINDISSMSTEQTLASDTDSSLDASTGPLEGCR

[11] = biological target: Tyrosine-protein kinase Fes/Fps (Homo sapiens) (UniProt P07332); experiment: Inhibition of FES at 10 uM by HTRF assay relative to control; outline: as §1
[12] = biological target: Protein kinase C alpha type (Homo sapiens) (UniProt P17252); experiment: Inhibition of PKCalpha at 10 uM by HTRF assay relative to control; outline: as §1
[13] = biological target: Mitogen-activated protein kinase 1 (Homo sapiens) (UniProt P28482); experiment: Inhibition of ERK2 at 10 uM by HTRF assay relative to control; outline: as §1
Mitogen-activated protein kinase 1 (Homo sapiens), sequence (P28482 whole entry): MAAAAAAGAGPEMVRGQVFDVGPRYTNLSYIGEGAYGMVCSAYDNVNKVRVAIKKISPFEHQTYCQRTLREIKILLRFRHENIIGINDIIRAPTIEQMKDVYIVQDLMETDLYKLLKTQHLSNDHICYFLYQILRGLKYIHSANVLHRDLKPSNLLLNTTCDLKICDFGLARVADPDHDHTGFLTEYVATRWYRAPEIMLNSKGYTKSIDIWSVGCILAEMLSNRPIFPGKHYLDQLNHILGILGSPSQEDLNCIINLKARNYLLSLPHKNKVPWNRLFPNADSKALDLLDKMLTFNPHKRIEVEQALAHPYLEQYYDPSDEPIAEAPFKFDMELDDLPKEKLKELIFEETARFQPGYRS

[14] = biological target: Serine/threonine-protein kinase Chk2 (Homo sapiens) (UniProt O96017); experiment: Inhibition of CHK2 at 10 uM by HTRF assay relative to control; outline: as §1
[15] = biological target: T2, Tyrosine-protein kinase JAK3 (Homo sapiens) (UniProt P52333); experiment: Inhibition of JAK3 at 10 uM by HTRF assay relative to control; outline: as §1
T2 sequence (whole entry): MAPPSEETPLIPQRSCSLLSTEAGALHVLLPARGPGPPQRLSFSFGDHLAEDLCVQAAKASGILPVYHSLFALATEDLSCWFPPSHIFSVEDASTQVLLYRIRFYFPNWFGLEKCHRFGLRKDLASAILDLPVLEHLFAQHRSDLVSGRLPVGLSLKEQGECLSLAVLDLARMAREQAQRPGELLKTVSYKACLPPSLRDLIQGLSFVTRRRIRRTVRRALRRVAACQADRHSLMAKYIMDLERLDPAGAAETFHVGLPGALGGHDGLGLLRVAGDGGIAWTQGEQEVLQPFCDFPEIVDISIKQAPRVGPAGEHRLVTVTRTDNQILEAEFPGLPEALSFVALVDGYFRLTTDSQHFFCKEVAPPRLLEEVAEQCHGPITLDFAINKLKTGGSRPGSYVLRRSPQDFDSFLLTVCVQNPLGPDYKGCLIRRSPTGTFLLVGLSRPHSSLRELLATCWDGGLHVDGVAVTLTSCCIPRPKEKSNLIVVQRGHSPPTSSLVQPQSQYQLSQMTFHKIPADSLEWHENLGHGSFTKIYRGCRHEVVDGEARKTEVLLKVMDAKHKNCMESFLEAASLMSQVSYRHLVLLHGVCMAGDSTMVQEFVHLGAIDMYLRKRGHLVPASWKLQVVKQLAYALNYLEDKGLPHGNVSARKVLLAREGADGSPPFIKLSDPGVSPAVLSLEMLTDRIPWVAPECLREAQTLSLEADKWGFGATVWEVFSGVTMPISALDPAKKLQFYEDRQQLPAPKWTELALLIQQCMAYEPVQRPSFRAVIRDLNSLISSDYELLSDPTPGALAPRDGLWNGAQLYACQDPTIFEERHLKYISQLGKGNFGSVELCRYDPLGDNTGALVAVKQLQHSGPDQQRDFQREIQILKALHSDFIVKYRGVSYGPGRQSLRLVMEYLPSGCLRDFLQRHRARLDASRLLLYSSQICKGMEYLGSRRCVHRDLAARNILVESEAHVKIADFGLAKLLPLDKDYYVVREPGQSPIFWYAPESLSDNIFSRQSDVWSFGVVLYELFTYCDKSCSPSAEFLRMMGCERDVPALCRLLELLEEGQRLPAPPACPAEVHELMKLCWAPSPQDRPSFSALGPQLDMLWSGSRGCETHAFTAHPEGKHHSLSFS

[16] = biological target: Ribosomal protein S6 kinase beta-1 (Homo sapiens) (UniProt P23443); experiment: Inhibition of p70S6K at 10 uM by HTRF assay relative to control; outline: as §1
Ribosomal protein S6 kinase beta-1 (Homo sapiens), sequence (P23443 whole entry, looked up): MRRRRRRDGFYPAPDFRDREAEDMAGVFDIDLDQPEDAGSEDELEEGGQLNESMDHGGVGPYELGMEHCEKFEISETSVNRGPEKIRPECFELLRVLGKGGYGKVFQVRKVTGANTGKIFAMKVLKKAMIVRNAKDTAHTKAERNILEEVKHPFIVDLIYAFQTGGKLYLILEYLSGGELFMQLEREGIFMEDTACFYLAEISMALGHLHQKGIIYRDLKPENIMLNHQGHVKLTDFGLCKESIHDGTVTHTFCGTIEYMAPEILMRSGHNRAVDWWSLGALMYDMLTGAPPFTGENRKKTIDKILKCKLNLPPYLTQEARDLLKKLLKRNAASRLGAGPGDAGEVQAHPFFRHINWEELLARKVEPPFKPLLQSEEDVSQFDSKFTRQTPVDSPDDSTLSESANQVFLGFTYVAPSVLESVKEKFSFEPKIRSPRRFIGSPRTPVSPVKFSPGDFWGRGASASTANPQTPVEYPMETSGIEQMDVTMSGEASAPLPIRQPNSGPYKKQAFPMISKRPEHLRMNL

[17] = biological target: Protein kinase C gamma type (Homo sapiens) (UniProt P05129); experiment: Inhibition of PKCgamma at 10 uM by HTRF assay relative to control; outline: as §1

Fibroblast growth factor receptor 1 (Homo sapiens), sequence (P11362 22-822 limits assumed): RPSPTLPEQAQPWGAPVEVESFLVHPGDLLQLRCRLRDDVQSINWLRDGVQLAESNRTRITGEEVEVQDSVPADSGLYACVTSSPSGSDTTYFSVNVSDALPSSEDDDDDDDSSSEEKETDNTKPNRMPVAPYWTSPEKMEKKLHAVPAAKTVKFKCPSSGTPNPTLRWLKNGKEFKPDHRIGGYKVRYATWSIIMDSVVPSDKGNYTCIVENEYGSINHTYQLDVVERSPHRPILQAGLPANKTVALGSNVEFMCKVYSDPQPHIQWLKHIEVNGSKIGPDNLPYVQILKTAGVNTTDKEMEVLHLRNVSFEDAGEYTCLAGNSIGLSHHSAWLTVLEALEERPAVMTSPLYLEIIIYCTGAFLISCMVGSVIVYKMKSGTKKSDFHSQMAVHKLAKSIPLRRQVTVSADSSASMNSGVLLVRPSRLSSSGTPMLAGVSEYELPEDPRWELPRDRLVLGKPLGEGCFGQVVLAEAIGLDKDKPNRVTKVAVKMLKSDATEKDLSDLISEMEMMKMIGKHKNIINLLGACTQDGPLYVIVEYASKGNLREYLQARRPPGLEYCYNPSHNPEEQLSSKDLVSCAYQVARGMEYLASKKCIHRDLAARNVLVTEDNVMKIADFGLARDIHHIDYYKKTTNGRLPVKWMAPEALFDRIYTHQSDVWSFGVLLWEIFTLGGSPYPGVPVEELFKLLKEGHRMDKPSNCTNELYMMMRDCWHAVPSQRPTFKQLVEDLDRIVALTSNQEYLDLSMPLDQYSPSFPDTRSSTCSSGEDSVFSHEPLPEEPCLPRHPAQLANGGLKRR

Compound	inhibition [1] [%]	inhibition [2] [%]	inhibition [3] [%]	inhibition [4] [%]	inhibition [5] [%]	inhibition [6] [%]	inhibition [7] [%]	inhibition [8] [%]	inhibition [9] [%]	inhibition [10] [%]	inhibition [11] [%]	inhibition [12] [%]	inhibition [13] [%]	inhibition [14] [%]	inhibition [15] [%]	inhibition [16] [%]	inhibition [17] [%]
Cc1cccc(Oc2ccnc(N3CCN(C(=O)c4c(C)noc4C)CC3)n2)c1	5	0	2	0	0	7	0	0	8	6	7	0	0	3	0	5	3
CN(CCCn1ccnc1)C(=O)[C@@H]1CCCN1c1nccc(Nc2ccccc2)n1	0	0	24	0	2	4	0	0	11	6	1	0	0	5	0	6	0
Cc1cccc(Oc2ccnc(N3CCC[C@H]3C(=O)NCc3cccnc3)n2)c1	0	0	8	0	0	0	0	0	4	4	5	0	0	4	0	16	6
CN(C)CC(C)(C)CNC(=O)C1CCN(c2cc(N3CCOCC3)nc(N)n2)CC1	21	0	8	0	0	0	0	0	7	1	3	0	0	2	0	6	3
Cc1cccc(Oc2ccnc(N3CCC[C@H]3C(=O)NCCCn3ccnc3)n2)c1	1	0	3	0	2	0	0	0	7	7	2	0	0	0	7	7	1
Nc1nc(N2CCOCC2)cc(N2CCC(C(=O)NCc3cccs3)CC2)n1	11	0	14	0	0	0	0	0	9	3	9	0	0	0	0	7	0
Cc1cccc(Nc2ncnc3c2CN(C(=O)c2ccc(N(C)C)c4ccccc24)CC3)c1	0	0	24	0	0	1	0	0	8	1	3	0	0	2	0	0	2
O=C(c1nc(SCc2ccc(Cl)cc2)n2ccccc12)N1CCN(c2ncnc3c2CN(Cc2ccccc2)CC3)CC1	0	0	0	0	1	0	0	0	5	1	0	0	3	0	3	3	4
Nc1nc(N2CCOCC2)cc(N2CCC(C(=O)NCCc3ccc(O)cc3)CC2)n1	15	0	5	0	0	0	0	0	6	3	6	0	11	0	0	6	0
Cc1cccc(Nc2cc(Nc3cccc(C(=O)N(CC(C)O)CC(C)O)c3)ncn2)c1 (stereo not drawn)	59	0	3	27	0	83	0	0	11	8	20	1	0	1	7	14	1

More lines, now with the values ahead:

inhibition [1] [%]	inhibition [2] [%]	inhibition [3] [%]	inhibition [4] [%]	inhibition [5] [%]	inhibition [6] [%]	inhibition [7] [%]	inhibition [8] [%]	inhibition [9] [%]	inhibition [10] [%]	inhibition [11] [%]	inhibition [12] [%]	inhibition [13] [%]	inhibition [14] [%]	inhibition [15] [%]	inhibition [16] [%]	inhibition [17] [%]	Compound
95	0	38	99	1	87	9	0	34	87	90	1	0	13	84	23	30	O=C(NC[C@@H]1CCCO1)c1cccc(Nc2nccc(Nc3ccc4ncsc4c3)n2)c1
52	0	8	98	2	42	3	0	27	39	45	0	0	0	11	0	16	O=C(NCCc1ccc(O)cc1)c1cccc(Nc2nccc(Nc3ccc4ncsc4c3)n2)c1
19	0	4	67	3	22	0	0	23	5	24	0	2	0	12	18	5	Cc1cccc(N(C)c2cc(Nc3ccc(CC(=O)Nc4ccc5ncsc5c4)cc3)ncn2)c1
80	0	12	98	1	72	35	0	56	53	51	5	0	7	28	19	27	CN(CCc1ccccn1)C(=O)c1cccc(Nc2nccc(Nc3ccc4ncsc4c3)n2)c1
